PRMT1 inh: blocks human protein arginine methyltransferase 1 | Q99873 | recombinant PRMT1, activity-based probe fluorescence polarization | inhibition, % at 2.79 µM | 370,000 tested, 1.3% active;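 active means inhibition above about 21% made by adding two undisclosed values, limit read from the data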
mABHD4 FP: inhibits mouse alpha/beta hydrolase domain 4; purified mABHD4, FP-Rh probe fluorescence polarization; inhibition, % at 8.92 µM; 370,000 tested, 0.54% active;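 active means inhibition exceeding the mean over every tested compound plus 3 SD, cut at about 30% in these data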;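 further: 0% = plate median of compound wells and 100% = S159A mutant with DMSO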
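Doses – 8.92 µM, single dose · Material – wild-type mouse ABHD4 protein · Replication – single well per compound (singlicate) · Measure – percent inhibition of probe binding, normalized to plate controls · Schedule – 45 min compound pre-incubation plus 60 min probe step, 25 °C · Detection – fluorescence polarization with parallel and perpendicular emission, 525/598 nm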
ATG4B inhibitor: inhibitors of human ATG4B cysteine protease; Q9Y4P1; ATG4B cleavage of LC3-PLA2, NBD-HPC fluorescence, 1 h; inhibition, % at 8.33 µM; 340,000 tested, 0.51% active; in the data active means inhibition above about 40%
TCR CD3 inh: human TCR-CD3 binding inhibition; 360,000 tested, 0.37% active; TAMRA-labeled TCR probe fluorescence, biochemical; inhibition, % at 9.4 µM; in the data active means inhibition above about 19%;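 further: recombinant mutant TCR 2C K166C tagged with TAMRA read by polarization; 0% = receptor in buffer alone and 100% = receptor with positive control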
HTRA1 inh: blocks human HTRA1 serine peptidase | Q92743 | recombinant HTRA1, FP-rhodamine activity-based probe, fluorescence polarization | inhibition, % at 5.96 µM | 340,000 tested, 0.5% active; in the data active means inhibition above about 36%;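 further: 0% = enzyme with DMSO and 100% = wells lacking enzyme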
SIAE inh: inhibitors of human sialic acid acetylesterase SIAE | Q9HAT2 | SIAE FP-Rh probe binding, fluorescence polarization | inhibition, % at 9.66 µM | 370,000 tested, 0.69% active;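 active means inhibition above a cutoff: mean of compounds within the control limits plus 3 SD of those, cut at about 17% in these data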;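 further: 0% = plate median of compound wells and 100% = probe without SIAE protein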
ATG4B confirm: ATG4B (human) inhibition, single-dose confirmed; 320 tested, 92% active; shares compounds with ATG4B inhibitor; ATG4B protease fluorescent substrate cleavage assay; inhibition, % at 8.33 µM; in the data active means inhibition above about 39%
PLA2 ctr: inhibits human PLA2, flagging false ATG4B inhibitors; inhibition, % at 8.33 µM; shares compounds with ATG4B inhibitor; 1,600 tested, 66% active; purified PLA2, NBD-C6-HPC fluorescence, 45 min; in the data active means inhibition above about 50%
Target sequence (P04054 whole entry, looked up): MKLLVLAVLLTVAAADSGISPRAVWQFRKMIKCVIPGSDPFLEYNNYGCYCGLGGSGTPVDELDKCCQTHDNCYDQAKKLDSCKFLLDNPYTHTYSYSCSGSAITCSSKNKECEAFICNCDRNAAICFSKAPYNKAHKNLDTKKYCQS
* hit, by the source's call; · = not tested or not shown. Sampled rows, rich in hits. Any-hit rate of the full collection: about 2.9%.

SMILES	PRMT1 inh	mABHD4 FP	ATG4B inhibitor	TCR CD3 inh	HTRA1 inh	SIAE inh	PLA2 ctr	others
CC(C)(C)N1Cc2nnn(CC3CCCCC3)c2-c2ccccc2S1(=O)=O	0	0	·	·	·	-3	·
Cc1nn(-c2ccccc2)c(N)c1N=Nc1ccc2ccccc2c1	-2	0	78*	7	-7	-3	91*
CCCCOCCCNC(=O)C[C@@H]1C(=O)N(CCc2ccc(Cl)cc2)C2=CCCCC[C@]21C(=O)OC	-4	4	·	·	·	0	·
O=C(NCCc1ccccc1)OCc1cn(Cc2cccc(C(F)(F)F)c2)nn1	2	-3	·	·	·	3	·
COCc1cc(N2CCNC[C@H]2C)ccc1N1CCS(=O)(=O)CC1	-2	2	·	1	·	3	·
COC(=O)[C@]12C[C@H](CC(=O)NCc3ccccc3)C(=O)N(CCc3ccc(OC)c(OC)c3)C1=C[C@H](C1CCCC1)O[C@@H]2C	0	-2	·	·	·	0	·
Cc1nnc(N2CCCC(C(=O)NCc3cccc(F)c3)C2)c2nn(-c3ccccc3)c(C)c12 (centres undefined)	-6	-2	50*	-1	-8	4	37
Cc1cc(OCC(=O)Nc2ccc(S(=O)(=O)NC3=NCCCCC3)cc2)c(C(C)C)cc1Cl	2	-29	48*	-2	-80	-41	56*
Cc1cccn2c(=O)c(/C=C(\C#N)C(=O)NCc3ccco3)c(N3CCCC(C)C3)nc12 (centres undefined)	0	2	51*	3	-7	-4	68*
O=S(=O)(c1cccc(-c2n[nH]c(=S)n2-c2cccc(C(F)(F)F)c2)c1)N1CCOCC1	6	-2	-3	2	1	7	·
COC(=O)C1CN(C2CC2)CCS(=O)(=O)N1Cc1cn(Cc2ccc(Cl)cc2)nn1 (centres undefined)	0	1	·	·	·	1	·
Cc1cccc2nc(-c3ccccc3)nc(N3CCC(O)(c4ccc(Cl)cc4)CC3)c12	-2	-6	41*	0	-77	-11	23
O=S(=O)(Nc1nc2ccccc2nc1N1CCN(c2ccccc2F)CC1)c1ccc(Cl)cc1	2	-7	71*	-5	-1	-1	68*
Cc1sc2nc(C3CC3)nc(SCC(=O)N3CC(=O)Nc4ccccc43)c2c1C	0	-2	69*	7	0	2	77*
COc1ccc(C=NNC(=O)c2cc(-c3ccc(C)c(C)c3)n[nH]2)cc1OCc1ccccc1	-5	-79	·	·	·	-83	·
O=Cc1cccc(OCc2cccc3ccccc23)c1	-2	-13	61*	0	-46	1	73*
C=CSc1sc(Cl)c(N2CCOCC2)c1[N+](=O)[O-]	2	-1	-6	-5	-1	-4	·
Oc1ccccc1C1SC(c2ccccc2O)SC(c2ccccc2O)S1 (centres undefined)	4	-63	63*	1	-41	-47	47
Cc1ccccc1N1C(=O)CN(Cc2sccc2C)C1=S	-1	0	65*	-6	1	4	79*
Cc1c(Cl)cccc1NC(=S)N1CCCN(Cc2ccccc2F)C1	-2	-1	64*	7	-12	-64	56*
COC(=O)C[C@@H]1CC[C@H]2[C@@H](COc3ccc(NC(=O)NC(C)C)cc3C(=O)N2C)O1	-2	-3	·	·	·	-6	·
O=C(Cc1ccccc1)Nc1nnc(-c2cccnc2)s1	-5	2	·	·	·	-3	·
COc1ccc(N2C(=O)CC(N3CCN(c4ccccc4)CC3)C2=O)cc1 (centres undefined)	7	-2	-4	0	-1	-1	·

Source: PubChem BioAssay (several laboratories)
